Entries after “also recorded” stand apart in the source; their conditions may differ. Read-outs that look alike come from different tables or passages of the source.
Legend:
human TRPV1 = human TRPV1 (Homo sapiens, UniProt Q8NER1); assay: hTRPV1 antagonism, inhibition of activation by capsaicin; assay type: cell-based
body temperature = assay: Body temperature study; assay type: in vivo, mouse; details: at the given doses, oral
[1] = tested on: capsaicin-induced hypothermia; assay: Inhibition of capsaicin-induced hypothermia after oral administration; design: species or system mouse; details: in vivo
[2] = tested on: CCI-induced cold allodynia; assay: CCI-induced cold allodynia; assay type: in vivo; details: mouse, Bennett model, oral, 10 mg/kg
Summary of the method: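 Mice with chronic constriction injury (Bennett model) received test compound orally. Cold allodynia was then scored and expressed as % maximal possible effect. Groups were n = 10, reported as mean ± SEM, and compared with vehicle (p < 0.05).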

[3] = capsaicin 100 nM, FLIPR, hTRPV1 expressed in CHO cells

Chain of human TRPV1 (Q8NER1 whole entry): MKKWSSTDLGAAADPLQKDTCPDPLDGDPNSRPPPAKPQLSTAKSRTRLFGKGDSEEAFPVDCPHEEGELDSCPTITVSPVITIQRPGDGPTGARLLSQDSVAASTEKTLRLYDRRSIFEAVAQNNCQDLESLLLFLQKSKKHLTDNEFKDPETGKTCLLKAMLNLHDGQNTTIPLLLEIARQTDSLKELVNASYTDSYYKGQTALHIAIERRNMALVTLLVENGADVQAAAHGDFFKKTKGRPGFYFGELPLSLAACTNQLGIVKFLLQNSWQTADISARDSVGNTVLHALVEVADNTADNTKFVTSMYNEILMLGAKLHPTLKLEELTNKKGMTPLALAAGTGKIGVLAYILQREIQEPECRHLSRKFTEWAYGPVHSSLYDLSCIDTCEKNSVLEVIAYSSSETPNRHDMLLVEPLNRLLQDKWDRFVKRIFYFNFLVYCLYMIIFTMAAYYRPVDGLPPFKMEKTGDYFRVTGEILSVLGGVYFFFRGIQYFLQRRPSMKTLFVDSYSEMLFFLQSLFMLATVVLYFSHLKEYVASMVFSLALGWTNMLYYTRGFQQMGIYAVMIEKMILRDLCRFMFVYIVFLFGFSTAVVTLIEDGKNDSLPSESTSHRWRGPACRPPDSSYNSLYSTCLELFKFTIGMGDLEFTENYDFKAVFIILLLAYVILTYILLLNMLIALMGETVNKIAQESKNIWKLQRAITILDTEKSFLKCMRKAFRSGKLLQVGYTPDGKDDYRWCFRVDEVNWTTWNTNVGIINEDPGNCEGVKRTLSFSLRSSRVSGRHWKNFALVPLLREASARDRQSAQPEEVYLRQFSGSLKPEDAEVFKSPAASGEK

CC(C(=O)NCc1ccc(C(F)(F)F)cc1[N+](=O)[O-])c1ccc(NS(C)(=O)=O)c(F)c1 (centres unmarked) [Compound 52, 2-(3-Fluoro-4-methanesulfonylamino-phenyl)-N-(2-nitro-4-trifluoromethyl-benzyl)-propionamide]
hTRPV1 antagonism in words (human TRPV1; [3]): weak antagonists

2-(2-Fluoro-4-(methylsulfonamido)phenyl)-N-(2-(4-(4-fluorobenzyl)piperidin-1-yl)-4-(trifluoromethyl)benzyl)propanamide [Compound 20]
Ki (human TRPV1; read-out: Ki (CAP), capsaicin 100 nM, FLIPR, hTRPV1 expressed in CHO cells): 400 pM

CC(C(=O)NCc1ccc(C(F)(F)F)cc1Cl)c1ccc(NS(C)(=O)=O)c(F)c1 (centres unmarked) [Compound 51, 2-(3-Fluoro-4-methanesulfonylamino-phenyl)-N-(2-chloro-4-trifluoromethyl-benzyl)-propionamide]
hTRPV1 antagonism in words (human TRPV1; [3]): good antagonism

CC(C(=O)NCc1ccc(C(F)(F)F)cc1SC1CCCC1)c1ccc(NS(C)(=O)=O)c(F)c1 (centres unmarked) [Compound 43, 2-(3-Fluoro-4-(methylsulfonamido)phenyl)-N-(2-cyclopentylthio-4-(trifluoromethyl)-benzyl)propanamide]
Hyperthermia / body temperature effect of compound alone (body temperature): without hyperthermia; also recorded: did not show any hyperthermia; also recorded: thermoneutral
Effect on capsaicin-induced hypothermia in words [1]: blocked capsaicin-induced hypothermia

CC(C(=O)NCc1ccc(C(F)(F)F)cc1N1CCOCC1)c1ccc(NS(C)(=O)=O)c(F)c1 (centres unmarked) [Compound 27, 2-(3-Fluoro-4-methanesulfonylamino-phenyl)-N-(2-morpholin-4-yl-4-trifluoromethyl-benzyl)-propionamide]
fold less potent than the corresponding piperidine surrogate (10) (human TRPV1; capsaicin antagonism, versus compound 10): ca. 4 fold

2-(3-Fluoro-4-(methylsulfonamido)phenyl)-N-(2-cyclopentylthio-4-(trifluoromethyl)-benzyl)propanamide [Compound 49]
hTRPV1 antagonism in words (human TRPV1; [3]): moderate antagonism

CCCCCCOc1cc(C(F)(F)F)ccc1CNC(=O)C(C)c1ccc(NS(C)(=O)=O)c(F)c1 (centres unmarked) [Compound 31, 2-(3-Fluoro-4-(methylsulfonamido)phenyl)-N-(2-(hexyloxy)-4(trifluoromethyl)benzyl)propanamide]
Ki (human TRPV1): 700 to 800 pM

CC(C(=O)NCc1ccc(C(F)(F)F)cc1-c1cccnc1)c1ccc(NS(C)(=O)=O)c(F)c1 (centres unmarked) [Compound 62, 2-(3-Fluoro-4-methanesulfonylamino-phenyl)-N-(2-pyridin-3-yl-4-trifluoromethylbe-nzyl)-propionamide]
hTRPV1 antagonism in words (human TRPV1; [3]): weak antagonist

C[C@H](C(=O)NCc1ccc(C(F)(F)F)cc1SC1CCCCC1)c1ccc(NS(C)(=O)=O)c(F)c1 [Compound 44S]
max antiallodynic efficacy in cold allodynia, MPE [2]: 57 % MPE
Hyperthermia / body temperature effect of compound alone (body temperature): without hyperthermia; also recorded: did not show any hyperthermia; also recorded: thermoneutral
Effect on capsaicin-induced hypothermia in words [1]: blocked capsaicin-induced hypothermia

CC(C(=O)NCc1ccc(C(F)(F)F)cc1F)c1ccc(NS(C)(=O)=O)c(F)c1 (centres unmarked) [Compound 50, 2-(3-Fluoro-4-methanesulfonylamino-phenyl)-N-(2-fluoro-4-trlfluoromethyl-benzyl)-propioamide]
hTRPV1 antagonism in words (human TRPV1; [3]): weak antagonists

CC(C(=O)NCc1ccc(C(F)(F)F)cc1SCCCO)c1ccc(NS(C)(=O)=O)c(F)c1 (centres unmarked) [Compound 42, 2-(3-Fluoro-4-(methylsulfonamido)phenyl)-N-(2-((3-hydroxypropyl)thio)-4-(trifluoro-methyl)benzyl)propanamide]
hTRPV1 antagonism in words (human TRPV1; [3]): loss of activity

Source: PMC6959537 (Bioorganic & medicinal chemistry, 2015)
